Results: ChEMBL document CHEMBL1681784, “Development of sulfonamide AKT PH domain inhibitors” (Bioorg Med Chem, 2011)
Calls of active or inactive are those of the source. The calls are words filed in the database; no cut-off is given here.

test system: BXPC-3; experiment: Inhibition of AKT phosphorylation at serine 473 residue in human BxPC3 cells at 10 uM after 4 hrs by ELISA; assay type: cell-based
Procedure, shortened: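 BxPC3 cells kept in DMEM with 10% heat-inactivated FBS and 4.5 g/L glucose under 5% CO2, mycoplasma-free. Compound made fresh as a 10 mM DMSO stock and dosed at 10 μM final into the medium for 4 h. Equal amounts of lysate run on an MSD pSer473-AKT/total AKT plate; read-out is the pAKT/AKT ratio.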

Question: With `CCCCCCCCCCCCc1ccc(S(=O)(=O)Nc2ccccc2)cc1` as the compound, how does the inhibition read?
Answer: The inhibition was “inactive”.

Question: How did the inhibition turn out when `CCCCCCCCCCCCc1ccccc1S(=O)(=O)Nc1nncs1` was run?
Answer: Its inhibition is “inactive”.

Question: With `CCCCCCCCCCCCc1cccc(S(=O)(=O)Nc2nncs2)c1` as the compound, how does the inhibition read?
Answer: The inhibition was “inactive”.

test system: BXPC-3; experiment: Cytotoxicity against human BxPC3 cells by MTT assay; assay type: functional, cell-based

Question: How did the IC50 turn out when `CCCCCCCCCC(=O)Nc1ccc(S(=O)(=O)Nc2nnc(CC(=O)OCC)s2)cc1` was run?
Answer: Its IC50 is 170 µM.

Question: `COCCOCCOCC(=O)Nc1ccc(S(=O)(=O)Nc2nncs2)cc1` was tested. Which IC50 did it give?
Answer: The IC50 was greater than 300 µM.

Question: For `Nc1ccc(S(=O)(=O)Nc2nncs2)cc1`, which IC50 is on record?
Answer: The IC50 was greater than 300 µM.

Question: How did the IC50 turn out when `CCc1nnc(NS(=O)(=O)c2ccc(N)cc2)s1` [SULFAETHIDOLE] was run?
Answer: Its IC50 is greater than 300 µM.

Question: `CCOC(=O)Cc1nnc(NS(=O)(=O)c2ccc(NC(C)=O)cc2)s1` was tested. Which IC50 did it give?
Answer: The IC50 was 176 µM.

Question: Which IC50 does the source give for `CCCCCCCCCC(=O)Nc1ccc(S(=O)(=O)Nc2nnc(S(N)(=O)=O)s2)cc1` here?
Answer: The IC50 was greater than 300 µM.

Question: With `CC(=O)Nc1ccc(S(=O)(=O)Nc2nnc(S(N)(=O)=O)s2)cc1` as the compound, how does the IC50 read?
Answer: Its IC50 is greater than 300 µM.

Question: Which IC50 does the source give for `O=S(=O)(Nc1nnc(CO)s1)c1ccc(-c2ccccc2)cc1` here?
Answer: The IC50 was greater than 300 µM.

Question: Which IC50 does the source give for `Cc1nnc(NS(=O)(=O)c2ccc(N)cc2)s1` [SULFAMETHIZOLE] here?
Answer: The IC50 was greater than 300 µM.

Question: Which IC50 does the source give for `CCCCCCCCCC(=O)Nc1ccc(S(=O)(=O)Nc2nnc(C)s2)cc1` here?
Answer: Its IC50 is 149 µM.

Question: How did the IC50 turn out when `CC(=O)Nc1ccc(S(=O)(=O)Nc2nnc(C)s2)cc1` was run?
Answer: Its IC50 is greater than 300 µM.

Question: How did the IC50 turn out when `CCCCCCCCCC(=O)Nc1ccc(S(=O)(=O)Nc2nnc(C(C)(C)C)s2)cc1` was run?
Answer: The IC50 was greater than 300 µM.

Question: `CCCCCCCCCCCCc1ccc(S(=O)(=O)Nc2nnc(C)s2)cc1` was tested. Which IC50 did it give?
Answer: Its IC50 is 51 µM.

Question: How did the IC50 turn out when `CCCCCCc1ccc(S(=O)(=O)Nc2nncs2)cc1` was run?
Answer: Its IC50 is 266 µM.

Question: With `Nc1ccc(S(=O)(=O)Nc2nnc(CO)s2)cc1` as the compound, how does the IC50 read?
Answer: The IC50 was greater than 300 µM.

Question: Which IC50 does the source give for `CCCCCCCCCC(=O)Nc1ccc(S(=O)(=O)Nc2nnc(CC)s2)cc1` here?
Answer: Its IC50 is 146 µM.

Question: For `CCCCCCCCCCCCc1ccc(S(=O)(=O)Nc2ccccc2)cc1`, which IC50 is on record?
Answer: The IC50 was 38 µM.

Question: For `CC(=O)Nc1ccc(S(=O)(=O)Nc2nncs2)cc1`, which IC50 is on record?
Answer: Its IC50 is greater than 300 µM.

Question: For `Nc1ccc(S(=O)(=O)Nc2nnc(CC(=O)O)s2)cc1`, which IC50 is on record?
Answer: Its IC50 is greater than 300 µM.

Question: With `CC(=O)Nc1ccc(S(=O)(=O)Nc2nnc(CO)s2)cc1` as the compound, how does the IC50 read?
Answer: The IC50 was greater than 300 µM.

Question: For `CCc1nnc(NS(=O)(=O)c2ccc(NC(C)=O)cc2)s1`, which IC50 is on record?
Answer: The IC50 was greater than 300 µM.

Question: How did the IC50 turn out when `O=S(=O)(Nc1nncs1)c1ccc(-c2ccccc2)cc1` was run?
Answer: Its IC50 is greater than 300 µM.

Question: How did the IC50 turn out when `CCCCCCCCCC(=O)Nc1ccc(S(=O)(=O)Nc2nnc(CO)s2)cc1` was run?
Answer: The IC50 was 189 µM.

Question: How did the IC50 turn out when `CCCCc1ccc(S(=O)(=O)Nc2nncs2)cc1` was run?
Answer: Its IC50 is greater than 300 µM.

Question: How did the IC50 turn out when `CCCCCCCCCC(=O)Nc1ccc(S(=O)(=O)Nc2nnc(CC(=O)O)s2)cc1` was run?
Answer: Its IC50 is greater than 300 µM.

Question: `CCCCCCCCCC(=O)Nc1ccc(S(=O)(=O)Nc2nncs2)cc1` was tested. Which IC50 did it give?
Answer: The IC50 was 180 µM.

Question: Which IC50 does the source give for `CCCCCCCCCC(=O)Nc1ccc(S(=O)(=O)Nc2nnc(C(=O)OCC)s2)cc1` here?
Answer: Its IC50 is 117 µM.

Question: Which IC50 does the source give for `CC(=O)Nc1ccc(S(=O)(=O)Nc2nnc(C(C)(C)C)s2)cc1` here?
Answer: The IC50 was greater than 300 µM.

Question: Which IC50 does the source give for `CC(=O)Nc1ccc(S(=O)(=O)Nc2nnc(CC(=O)O)s2)cc1` here?
Answer: The IC50 was greater than 300 µM.

Question: `CCOC(=O)c1nnc(NS(=O)(=O)c2ccc(NC(C)=O)cc2)s1` was tested. Which IC50 did it give?
Answer: The IC50 was greater than 300 µM.

Question: Which IC50 does the source give for `CCCCCCCCCCCCc1ccccc1S(=O)(=O)Nc1nncs1` here?
Answer: Its IC50 is 74 µM.

Question: Which IC50 does the source give for `Nc1ccc(S(=O)(=O)Nc2nnc(S(N)(=O)=O)s2)cc1` here?
Answer: The IC50 was greater than 300 µM.

Question: How did the IC50 turn out when `CC(C)(C)c1nnc(NS(=O)(=O)c2ccc(N)cc2)s1` [GLYBUTHIAZOL] was run?
Answer: The IC50 was greater than 300 µM.

Question: For `CCCCCCCCCCCCc1cccc(S(=O)(=O)Nc2nncs2)c1`, which IC50 is on record?
Answer: Its IC50 is 71 µM.

Question: For `CCCCCCCCCCCCc1ccc(S(=O)(=O)Nc2nnc(CC(=O)O)s2)cc1`, which IC50 is on record?
Answer: Its IC50 is 117 µM.
